# Measured values: PMC3641321 (Blood Cancer Journal, 2013)
# “And” between values parts separate entries of the source, which are not always exact repeats. Equal entries are not always repeated. “Also recorded” adds a separate entry of the source. Marks after values point to notes of the source that are not given here.
# What was measured:
# TEL-JAK1 = TEL-JAK1 (Homo sapiens, UniProt P23458+P41212); assay: AlphaScreen SureFire pSTAT5 assay, Ba/F3 TEL-JAK1; format: cell-based
# TEL-JAK2 = TEL-JAK2 (Homo sapiens, UniProt O60674+P41212); assay: AlphaScreen SureFire pSTAT5 assay, Ba/F3 TEL-JAK2; format: cell-based
# TEL-JAK3 = TEL-JAK3 (Homo sapiens, UniProt P41212+P52333); assay: AlphaScreen SureFire pSTAT5 assay, Ba/F3 TEL-JAK3; format: cell-based
# JAK2V617F [1] = target: T1, JAK2V617F (Homo sapiens, UniProt O60674, V617F); assay: AlphaScreen SureFire pSTAT5 assay, Ba/F3-JAK2V617F; format: cell-based
# [2] = target: IL-3-activated wild-type JAK2 (Homo sapiens, UniProt O60674); assay: AlphaScreen SureFire pSTAT5 assay, IL-3-stimulated Ba/F3 wild-type JAK2; format: cell-based
# [3] = test system: Ba/F3 cells expressing JAK2V617F; assay: MTS cell proliferation assay, Ba/F3 JAK2V617F; format: cell-based, murine; conditions: Mus musculus, BaF3, 72 h, read-out: Cell proliferation assay V617F IC50±s.d.
# JAK2 [4] = target: T2, JAK2 (Homo sapiens, UniProt O60674); assay: JAK LanthaScreen Kinase Assay; conditions: Biochemical measurement of JAK inhibition, JAK2 IC50±s.d., Table 1
# JAK3 = target: T3, JAK3 (Homo sapiens, UniProt P52333); assay: JAK LanthaScreen Kinase Assay; conditions: second-tier biochemical / LanthaScreen assay
# T3 sequence (P52333 1-1124): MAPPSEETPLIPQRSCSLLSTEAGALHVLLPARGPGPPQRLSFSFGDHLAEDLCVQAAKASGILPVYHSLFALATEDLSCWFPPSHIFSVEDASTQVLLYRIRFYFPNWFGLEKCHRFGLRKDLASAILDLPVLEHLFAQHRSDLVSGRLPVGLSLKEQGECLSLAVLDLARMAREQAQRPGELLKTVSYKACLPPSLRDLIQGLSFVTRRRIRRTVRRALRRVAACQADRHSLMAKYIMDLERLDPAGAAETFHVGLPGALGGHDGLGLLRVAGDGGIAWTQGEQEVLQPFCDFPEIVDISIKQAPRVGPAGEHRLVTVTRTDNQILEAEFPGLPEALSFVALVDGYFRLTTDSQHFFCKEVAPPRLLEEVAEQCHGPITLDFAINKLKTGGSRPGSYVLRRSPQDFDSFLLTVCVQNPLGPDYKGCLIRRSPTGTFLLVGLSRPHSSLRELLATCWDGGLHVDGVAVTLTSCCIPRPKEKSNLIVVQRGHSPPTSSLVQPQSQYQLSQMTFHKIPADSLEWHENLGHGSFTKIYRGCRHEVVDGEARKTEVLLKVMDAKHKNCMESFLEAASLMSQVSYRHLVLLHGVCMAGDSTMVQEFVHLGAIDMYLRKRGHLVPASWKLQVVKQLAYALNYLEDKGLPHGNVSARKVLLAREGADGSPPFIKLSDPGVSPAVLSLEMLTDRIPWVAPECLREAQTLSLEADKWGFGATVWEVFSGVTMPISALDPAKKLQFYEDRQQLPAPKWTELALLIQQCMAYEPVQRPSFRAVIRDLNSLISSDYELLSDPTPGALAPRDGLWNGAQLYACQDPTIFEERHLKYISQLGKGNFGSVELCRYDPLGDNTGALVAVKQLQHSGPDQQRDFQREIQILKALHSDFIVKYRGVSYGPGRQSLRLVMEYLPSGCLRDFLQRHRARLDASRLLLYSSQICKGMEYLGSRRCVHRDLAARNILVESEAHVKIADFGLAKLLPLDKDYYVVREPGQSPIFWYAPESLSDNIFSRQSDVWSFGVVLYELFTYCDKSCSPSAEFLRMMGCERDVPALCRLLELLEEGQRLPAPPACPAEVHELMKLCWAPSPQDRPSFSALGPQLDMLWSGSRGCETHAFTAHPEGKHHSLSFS
# JAK3/JAK1 heterodimer = JAK3/JAK1 heterodimer (Homo sapiens, UniProt P23458+P52333); assay: Cellomics pSTAT5 assay, IL-2-stimulated NK-92 cells; format: cell-based
# Summary of the method: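 NK-92 cells were kept overnight in MEM Alpha with 0.3% FBS and 0.3% horse serum, then plated with DMSO or a 10-point 1:3 dilution series (20 to 0.001 μM) for 10 min. IL-2 (0.5 μg/ml) was then added for 20 min. Cells were fixed, stained for pSTAT5 (pY694) with Alexa Fluor 647 and Hoechst, and imaged. IC50 came from a four-parameter logistic fit.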
# [5] = test system: cytotoxic T-cells, CD3+CD8a+; assay: 14-day rat immunotoxicology, flow cytometry; format: in vivo, Sprague-Dawley rats; conditions: for Change in cytotoxic T-cells, CD3+CD8a+, peripheral blood / Change in cytotoxic T-cells, CD3+CD8a+, spleen: gavage, Compound 1 15 mg/kg, Compound 2 (LY2784544) 30 mg/kg; for Percentage of T-cytotoxic cells (peripheral blood and splenic): pharmacologically active exposures, result in words
# JAK2 [6] = target: T2, JAK2; assay: Cellomics pSTAT5 assay, EPO-stimulated TF-1 cells; format: cell-based
# Summary of the method: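 TF-1 cells were starved overnight in RPMI with 0.6% FBS, then plated at 2 × 10^5 cells/well with DMSO or a 10-point 1:3 dilution series (20 to 0.001 μM). After 10 min, erythropoietin (1.6 units/ml) was added for 20 min. Cells were fixed, stained with anti-pSTAT5 (pY694) Alexa Fluor 647 and Hoechst, and imaged. IC50 came from a four-parameter logistic fit.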
# [7] = test system: Ba/F3 cells expressing JAK2V617F; assay: Caspase-Glo 3/7 apoptosis assay; format: cell-based, murine; conditions: Mus musculus, BaF3, 18 h, read-out: Induction of apoptosis EC50 (Caspase3/7-glo)
# [8] = test system: JAK2V617F signaling in Ba/F3-JAK2V617F-GFP ascitic tumor cells; assay: In vivo target inhibition, pSTAT5 in mouse ascitic tumor model; parameters: species or system SCID mice
# Summary of the method: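 Ascitic tumors were grown in CB17 SCID mice for 7 days after intraperitoneal implantation of 1 × 10^7 Ba/F3-JAK2V617F-GFP cells. A single oral gavage dose (2.5–80.0 mg/kg, six animals/group) was given and tumor cells were collected 30 min later. For time courses, 20, 40 or 80 mg/kg was given with collection at 0.25–6.0 h. Cells were fixed, stained 2 h for pSTAT5 (pY694), and analysed by flow cytometry. Statistics used ANOVA with Dunnett's test and a four-parameter logistic fit.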
# [9] = test system: Ba/F3-JAK2V617F-GFP tumor burden; assay: 14-day in vivo efficacy, JAK2V617F-induced mouse MPN model; parameters: species or system SCID mice
# Summary of the method: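 SCID mice received 1 × 10^7 Ba/F3-JAK2V617F-GFP cells intravenously (six mice/group). Twice-daily oral gavage at 2.5–80.0 mg/kg started 7 days after infusion and ran 14 days. Endpoints were complete blood counts from cardiac puncture, spleen weight, and FACS of splenocytes for total number and percentage of GFP-positive cells. Dunnett's test at α=0.05.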
# [10] = test system: Ba/F3-JAK2V617F-GFP tumor cells, erythroid progenitors, peripheral blood counts; assay: 8-day mouse hematologic disease model, hematopoiesis; format: in vivo, SCID mice; conditions: result in words
# Summary of the method: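 This was an 8-day version of the intravenous Ba/F3-JAK2V617F-GFP SCID mouse model. Dosing at 5, 20, 40 or 80 mg/kg began one day before tumor cell infusion and continued twice daily for 8 days. Splenocytes were analysed by FACS for GFP-positive tumor cells and for erythroid progenitors stained with Ter119-APC and CD71-PE, with 7-AAD excluding nonviable cells. Peripheral blood counts were also taken.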
# [11] = 14-day rat pilot toxicology study; format: in vivo; conditions: 30, 60, or 100 mg/kg
# JAK2V617F [12] = target: T1, JAK2V617F; assay: Western blot pSTAT5, Ba/F3 JAK2V617F; format: cell-based; conditions: 50 nM–20 μM, 2 h
# wild-type JAK2 = wild-type JAK2 (Homo sapiens, UniProt O60674); assay: Western blot pSTAT5, IL-3-stimulated Ba/F3 wild-type JAK2; format: cell-based; conditions: Ba/F3 wild-type JAK2, 50 and 200 nM
# JAK2V617F [13] = target: T1, JAK2V617F; assay: Western blot pSTAT5, HEK293T JAK2V617F; format: cell-based; conditions: HEK293 cells expressing JAK2V617F, 1 h
# JAK2 H538Q = JAK2 H538Q (Homo sapiens, UniProt O60674, H538Q); assay: Western blot pSTAT5, HEK293T JAK2 H538Q; format: cell-based; conditions: HEK293 cells expressing JAK2 H538Q, 1 h
# JAK2 R564Q = JAK2 R564Q (Homo sapiens, UniProt O60674, R564Q); assay: Western blot pSTAT5, HEK293T JAK2 R564Q; format: cell-based; conditions: HEK293 cells expressing JAK2 R564Q, 1 h
# JAK2Y931C = JAK2Y931C (Homo sapiens, UniProt O60674, Y931C); assay: Western blot pSTAT5, HEK293T JAK2Y931C; format: cell-based; conditions: HEK293 cells expressing JAK2Y931C, 1 h
# JAK2Y931C, sequence (O60674 whole entry Y931C): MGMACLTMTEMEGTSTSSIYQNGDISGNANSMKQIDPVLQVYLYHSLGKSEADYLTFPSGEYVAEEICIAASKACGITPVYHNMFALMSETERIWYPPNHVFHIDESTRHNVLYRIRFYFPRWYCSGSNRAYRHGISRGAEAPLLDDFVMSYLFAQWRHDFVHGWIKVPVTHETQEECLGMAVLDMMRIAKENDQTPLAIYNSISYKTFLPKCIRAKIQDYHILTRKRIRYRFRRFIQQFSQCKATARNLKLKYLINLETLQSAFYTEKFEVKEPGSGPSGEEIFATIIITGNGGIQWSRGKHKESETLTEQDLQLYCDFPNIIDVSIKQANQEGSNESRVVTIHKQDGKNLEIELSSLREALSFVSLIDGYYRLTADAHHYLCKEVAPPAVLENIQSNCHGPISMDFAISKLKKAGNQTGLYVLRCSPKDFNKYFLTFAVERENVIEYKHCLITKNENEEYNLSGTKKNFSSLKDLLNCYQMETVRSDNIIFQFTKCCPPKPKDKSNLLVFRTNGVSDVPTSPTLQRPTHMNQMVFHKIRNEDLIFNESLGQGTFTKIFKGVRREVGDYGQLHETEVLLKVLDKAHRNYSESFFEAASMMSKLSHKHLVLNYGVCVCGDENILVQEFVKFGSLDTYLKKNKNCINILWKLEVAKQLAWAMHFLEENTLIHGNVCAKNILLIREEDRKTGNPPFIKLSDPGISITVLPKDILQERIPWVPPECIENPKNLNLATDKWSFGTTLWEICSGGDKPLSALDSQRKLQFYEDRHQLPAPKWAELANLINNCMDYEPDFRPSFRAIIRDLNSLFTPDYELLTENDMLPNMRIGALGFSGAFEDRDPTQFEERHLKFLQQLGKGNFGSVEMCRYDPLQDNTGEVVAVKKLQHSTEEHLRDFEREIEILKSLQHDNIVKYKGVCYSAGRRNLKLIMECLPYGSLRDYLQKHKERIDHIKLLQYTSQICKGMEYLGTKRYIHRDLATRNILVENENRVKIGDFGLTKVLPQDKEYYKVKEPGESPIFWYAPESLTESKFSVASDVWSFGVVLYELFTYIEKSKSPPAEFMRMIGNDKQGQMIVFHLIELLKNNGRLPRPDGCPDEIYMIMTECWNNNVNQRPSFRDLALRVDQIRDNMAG
# T1 sequence (O60674 whole entry V617F): as the sequence (O60674 whole entry Y931C) above, with V617F, C931Y counted along it
# TEL-JAK2, sequence (O60674 840-1132 limits assumed, one chain of several): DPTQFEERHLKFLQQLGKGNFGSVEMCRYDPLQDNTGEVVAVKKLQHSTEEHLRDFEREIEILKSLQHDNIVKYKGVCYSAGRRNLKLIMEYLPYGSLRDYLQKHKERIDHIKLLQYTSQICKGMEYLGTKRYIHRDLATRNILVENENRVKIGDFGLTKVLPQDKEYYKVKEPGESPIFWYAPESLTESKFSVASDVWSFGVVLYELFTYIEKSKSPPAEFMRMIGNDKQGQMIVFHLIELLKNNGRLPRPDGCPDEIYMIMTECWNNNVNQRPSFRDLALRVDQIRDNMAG
# T2 sequence (O60674 whole entry): as the sequence (O60674 whole entry Y931C) above, with C931Y counted along it
# TEL-JAK1, sequence (P23458 875-1154 limits assumed, one chain of several): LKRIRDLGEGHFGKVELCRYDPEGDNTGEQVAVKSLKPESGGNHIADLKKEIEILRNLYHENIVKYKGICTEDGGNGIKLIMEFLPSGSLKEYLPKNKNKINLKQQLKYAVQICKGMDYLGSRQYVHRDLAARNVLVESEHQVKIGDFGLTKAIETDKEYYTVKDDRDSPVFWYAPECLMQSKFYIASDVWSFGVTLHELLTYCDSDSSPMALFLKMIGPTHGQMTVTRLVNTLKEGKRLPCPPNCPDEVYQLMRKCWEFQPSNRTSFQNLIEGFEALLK
# JAK3/JAK1 heterodimer, sequence (P23458 whole entry, one chain of several): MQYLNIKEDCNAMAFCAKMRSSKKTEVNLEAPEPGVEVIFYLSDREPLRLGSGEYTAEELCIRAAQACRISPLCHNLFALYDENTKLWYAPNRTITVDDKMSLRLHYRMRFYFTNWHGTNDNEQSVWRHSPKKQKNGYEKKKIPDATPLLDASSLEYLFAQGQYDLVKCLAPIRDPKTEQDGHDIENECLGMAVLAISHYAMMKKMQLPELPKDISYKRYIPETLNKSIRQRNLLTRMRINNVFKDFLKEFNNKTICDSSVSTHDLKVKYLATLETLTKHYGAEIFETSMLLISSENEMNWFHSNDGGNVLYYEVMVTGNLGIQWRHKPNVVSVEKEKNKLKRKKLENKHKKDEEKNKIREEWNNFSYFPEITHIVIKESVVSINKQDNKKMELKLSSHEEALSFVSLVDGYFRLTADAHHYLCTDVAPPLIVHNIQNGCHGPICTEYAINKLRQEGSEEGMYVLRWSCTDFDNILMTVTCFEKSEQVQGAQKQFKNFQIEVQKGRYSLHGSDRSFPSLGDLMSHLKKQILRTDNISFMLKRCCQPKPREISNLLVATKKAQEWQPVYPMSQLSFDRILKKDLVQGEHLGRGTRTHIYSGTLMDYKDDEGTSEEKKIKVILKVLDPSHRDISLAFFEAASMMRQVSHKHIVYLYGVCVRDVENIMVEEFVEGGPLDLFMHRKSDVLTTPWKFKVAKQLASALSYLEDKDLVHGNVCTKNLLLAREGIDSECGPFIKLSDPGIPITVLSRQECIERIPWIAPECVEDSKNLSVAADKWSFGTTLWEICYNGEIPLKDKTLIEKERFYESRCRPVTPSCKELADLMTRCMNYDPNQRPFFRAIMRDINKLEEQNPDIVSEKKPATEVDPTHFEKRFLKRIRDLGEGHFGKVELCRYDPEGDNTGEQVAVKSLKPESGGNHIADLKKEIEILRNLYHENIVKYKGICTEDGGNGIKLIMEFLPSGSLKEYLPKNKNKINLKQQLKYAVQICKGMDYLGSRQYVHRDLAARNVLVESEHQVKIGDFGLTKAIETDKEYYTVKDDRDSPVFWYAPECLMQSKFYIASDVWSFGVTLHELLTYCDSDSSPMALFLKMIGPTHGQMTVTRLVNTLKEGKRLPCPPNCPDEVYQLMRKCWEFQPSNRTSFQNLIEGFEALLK
# JAK3/JAK1 heterodimer, sequence (P14784 27-551 partner, one chain of several): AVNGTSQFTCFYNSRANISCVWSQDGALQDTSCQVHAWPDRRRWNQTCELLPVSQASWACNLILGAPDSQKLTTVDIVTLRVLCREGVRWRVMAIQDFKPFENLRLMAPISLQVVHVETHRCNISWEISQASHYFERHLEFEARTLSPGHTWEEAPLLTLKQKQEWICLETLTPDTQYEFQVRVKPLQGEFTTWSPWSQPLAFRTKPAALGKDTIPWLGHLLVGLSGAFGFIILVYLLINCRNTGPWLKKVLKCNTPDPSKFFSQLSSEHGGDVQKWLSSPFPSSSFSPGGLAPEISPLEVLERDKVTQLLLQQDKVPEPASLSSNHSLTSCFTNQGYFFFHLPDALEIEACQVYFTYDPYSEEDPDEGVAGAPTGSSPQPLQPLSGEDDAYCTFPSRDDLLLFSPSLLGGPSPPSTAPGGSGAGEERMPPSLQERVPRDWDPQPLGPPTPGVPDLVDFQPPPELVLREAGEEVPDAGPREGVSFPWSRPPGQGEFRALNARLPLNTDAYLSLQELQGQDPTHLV
# JAK3/JAK1 heterodimer, sequence (P31785 23-369 partner, one chain of several): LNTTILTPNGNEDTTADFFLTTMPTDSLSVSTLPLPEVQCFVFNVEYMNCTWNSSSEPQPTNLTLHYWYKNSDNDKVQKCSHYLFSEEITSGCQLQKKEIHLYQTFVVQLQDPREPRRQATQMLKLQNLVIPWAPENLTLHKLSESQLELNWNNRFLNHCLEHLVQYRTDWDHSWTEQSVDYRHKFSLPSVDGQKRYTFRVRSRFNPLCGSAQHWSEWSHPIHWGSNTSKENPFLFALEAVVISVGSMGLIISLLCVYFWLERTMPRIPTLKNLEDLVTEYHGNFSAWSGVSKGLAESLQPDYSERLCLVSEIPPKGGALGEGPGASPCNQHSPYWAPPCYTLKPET
# IL-3-activated wild-type JAK2, sequence (O60674 whole entry): as the sequence (O60674 whole entry Y931C) above, with C931Y counted along it
# wild-type JAK2, sequence (O60674 whole entry): as the sequence (O60674 whole entry Y931C) above, with C931Y counted along it
# JAK2 R564Q, sequence (O60674 whole entry R564Q): as the sequence (O60674 whole entry Y931C) above, with R564Q, C931Y counted along it
# JAK2 H538Q, sequence (O60674 whole entry H538Q): as the sequence (O60674 whole entry Y931C) above, with H538Q, C931Y counted along it
structure (smiles),measurement,setting,value
"Cc1cc(Nc2nc(N[C@@H](C)c3ncc(F)cn3)ncc2Cl)n[nH]1 [AZD1480, reference compound]",IC50,TEL-JAK1,663 ± 74 nM
same,IC50,TEL-JAK2,139 ± 47 nM
same,IC50,TEL-JAK3,2.55 ± 0.345 µM
same,IC50,JAK2V617F [1],19 ± 13 nM
same,IC50,[2],181 ± 132 nM
same,IC50,[3],43 ± 1 nM
"Cc1cc(Nc2ccc3ncn([C@@H]4CCc5ccc(F)cc54)c3n2)[nH]n1.Cl.Cl [Compound 1, 3-[(1R)-6-fluoro-2,3-dihydro-1H-inden-1-yl]-N-(3-methyl-1H-pyrazol-5-yl)-3H-imidazo[4,5-b]pyridin-5-amine dihydrochloride]",IC50,JAK2 [4],2 nM
same,"Selectivity for JAK2 over JAK3, biochemical",JAK3,fourfold
same,IC50,JAK3/JAK1 heterodimer,228 ± 76 nM
same,"Change in cytotoxic T-cells, CD3+CD8a+, peripheral blood",[5],−39 (P<0.05) %
same,"Change in cytotoxic T-cells, CD3+CD8a+, spleen",[5],−42 (P<0.05) ^d %
same,Percentage of T-cytotoxic cells (peripheral blood and splenic),[5],statistically significant decrease
"Cc1cc(Nc2cc(CN3CCOCC3)c3nc(C)c(Cc4ccc(Cl)cc4F)n3n2)n[nH]1 [LY2784544, 3-(4-chloro-2-fluorobenzyl)-2-methyl-N-(5-methyl-1H-pyrazol-3-yl)-8-(morpholinomethyl)imidazo[1,2-b]pyridazin-6-amine]",IC50,JAK2 [6],45 ± 19 nM
same,IC50,JAK3/JAK1 heterodimer,942 ± 255 nM
same,"Change in cytotoxic T-cells, CD3+CD8a+, peripheral blood",[5],No change
same,"Change in cytotoxic T-cells, CD3+CD8a+, spleen",[5],No change
same,Percentage of T-cytotoxic cells (peripheral blood and splenic),[5],did not decrease
same,IC50,TEL-JAK1,2900 ± 486 nM
same,IC50,TEL-JAK2,191 ± 36 nM
same,IC50,TEL-JAK3,4.74 ± 0.738 µM
same,IC50,[3],55 ± 4 nM
same,EC50,[7],113 ± 0.023 nM
same,"TEC50, plasma concentration to inhibit 50% of STAT5 phosphorylation",[8]; 30 min after oral dosing,699.0 ng/ml and 1.49 μM
same,Duration of statistically significant inhibition of STAT5 phosphorylation,[8]; single 40 mg/kg oral dose,at least 2 h
same,Duration of statistically significant inhibition of STAT5 phosphorylation,[8]; single 80 mg/kg oral dose,at least 6 h
same,"TED50, dose to inhibit 50% of STAT5 phosphorylation","[8]; single oral dose, 30 min after dosing, ascitic tumor cells",12.7 mg/kg
same,Spleen mass reduction,"[9]; 20 mg/kg BID, 14 days",about 20%
same,Decrease in GFP-positive Ba/F3-JAK2V617F cells,"[9]; 20 mg/kg BID, 14 days, spleen",~50%
same,Reduction of the number of Ba/F3 cells expressing JAK2V617F,"[9]; 20, 40 or 80 mg/kg, BID",≥ 50%
same,TED50 for tumor burden reduction,"[9]; oral, twice daily, 14 days, Ba/F3-JAK2V617F-GFP cells in spleen",13.7 mg/kg
same,Percentage of Ba/F3-JAK2V617F-GFP-positive cells in spleen,"[10]; 40 mg/kg (P=8 × 10^−4) and 80 mg/kg (P=8 × 10^−7) BID, 8 days",significantly reduced
same,Effect on erythroid progenitor (CD71+/Ter119+) cells,"[10]; 5–80 mg/kg BID, 8 days",no effect; also recorded: did not affect
same,Effect on peripheral blood reticulocytes,"[10]; 5–80 mg/kg BID, 8 days",no effect; also recorded: did not reduce
same,Effect on platelets,[10],no effect
same,Gastric- and intestine-related toxicity,[11],No gastric- and intestine-related toxicity was observed
same,"Inhibition of STAT5 phosphorylation, western blot",JAK2V617F [12],potently inhibited
same,"Inhibition of IL-3-stimulated STAT5 phosphorylation, western blot",wild-type JAK2,marginal inhibition
same,"Inhibition of STAT5 phosphorylation, western blot",JAK2V617F [13],effectively inhibited
same,"Inhibition of STAT5 phosphorylation, western blot",JAK2 H538Q,effectively inhibited
same,"Inhibition of STAT5 phosphorylation, western blot",JAK2 R564Q,effectively inhibited
same,"Inhibition of STAT5 phosphorylation, western blot",JAK2Y931C,much less potency
